Reference: ChEMBL document CHEMBL3399919, “Synthesis, optical properties and preliminary in vitro photodynamic effect of pyridyl and quinoxalyl substituted chlorins” (Bioorg Med Chem, 2015)
Calls of active or inactive are those of the source. The calls are words filed in the database; no cut-off is given here.

Columns and labels:
HeLa [1] = experiment: Photosensitizing activity against human HeLa cells assessed as cell viability at 0.05 uM pre-incubated for 24 hrs followed by 15 mins exposure to 670 to 710 nm light at dose of 2.0 J/cm2 and measured 12 hrs after radiation by WST-8 assay; format: functional; details: light or radiation study, read-out: Activity
How it was run: (§1)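 HeLa (ATCC) grown in EMEM + 10% FBS, 37 °C, 5% CO2, humidified; seeded per well in 96-well plates, 24 h, then medium replaced with fresh medium containing photosensitizer (0–10 μM). Irradiated with 670–710 nm light, 2 J/cm2 over 15 min, or kept dark; then 12 h at 37 °C in dark. WST-8 (CCK-8) added, 2 h; formazan read. DMSO vehicle control, medium+reagent blank; ≥3 repeats, mean.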

HeLa [2] = experiment: Photosensitizing activity against human HeLa cells assessed as reduction in cell viability pre-incubated for 24 hrs followed by 15 mins exposure to 670 to 710 nm light at dose of 2.0 J/cm2 and measured 12 hrs after radiation by WST-8 assay; format: functional, cell-based; details: for IC50: light or radiation study; how it was run: as §1
HeLa [3] = experiment: Photosensitizing activity against human HeLa cells assessed as cell viability at 0.1 uM pre-incubated for 24 hrs followed by 15 mins exposure to 670 to 710 nm light at dose of 2.0 J/cm2 and measured 12 hrs after radiation by WST-8 assay; format: functional; details: light or radiation study, read-out: Activity; how it was run: as §1
HeLa [4] = experiment: Dark toxicity against human HeLa cells assessed as cell viability up to 10 uM incubated for 12 hrs under dark conditions by WST-8 assay; format: cell-based; how it was run: as §1
[5] = Singlet oxygen generation assessed as comparative absorbance decay of 1,3-diphenylisobenzofuran at 1 uM at 418 nm after photoirradiation at 2.0 J/cm2 for 15 mins by spectrometry
How it was run: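 Photosensitizer at 1 μM with DPBF (50 μM in DMSO), irradiated; visible spectra recorded and normalized DPBF absorbance at 418 nm compared against DPBF-only control, methylene blue as reference; mean of three experiments.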

SMILES | viability at 0.05 µM (HeLa [1]) [%] | Activity (HeLa [2]) | IC50 (HeLa [2]) [nM] | viability at 0.1 µM (HeLa [3]) [%] | Activity (HeLa [4]) | Activity [5]
C=Cc1c(C)c2cc3nc(c4c5[nH]c(cc6nc(cc1[nH]2)C(C)=C6CC)c(/C=C/c1ccncc1)c5C(=O)C4)[C@@H](CCC(=O)OC)[C@@H]3C | 22.2 | Dose-dependent effect | 33 | 1.4 | Non-toxic | Active
CCC1=C(C)c2cc3[nH]c(cc4nc(c5c6[nH]c(cc1n2)c(C)c6C(=O)N(OC)C5=O)[C@@H](CCC(=O)OC)[C@@H]4C)c(C)c3/C=C/c1ccncc1 | – | Dose-dependent effect | 3120 | – | Non-toxic | Active
C=Cc1c(C)c2cc3nc(c4c5[nH]c(cc6nc(cc1[nH]2)C(C)=C6CC)c(C)c5C(=O)N(Cc1ccncc1)C4=O)[C@@H](CCC(=O)OC)[C@@H]3C | – | Dose-dependent effect | 189 | – | Non-toxic | Active
CN(C)c1ccc2nc3ccc(=[N+](C)C)cc-3sc2c1 | – | – | – | – | – | Active
CCC1=C(C)c2cc3[nH]c(cc4nc(c5c6[nH]c(cc1n2)c(C)c6C(=O)C5)[C@@H](CCC(=O)OC)[C@@H]4C)c(C)c3/C=C/c1ccncc1 | – | Dose-dependent effect | 581 | – | Non-toxic | Active
CCC1=C(C)c2cc3[nH]c(cc4nc(c5c6[nH]c(cc1n2)c(C)c6C(=O)N(OC)C5=O)[C@@H](CCC(=O)OC)[C@@H]4C)c(C)c3/C=C/c1ccc2ccccc2n1 | – | Dose-dependent effect | 992 | – | Non-toxic | Active
C=Cc1c(C)c2cc3nc(c(CC(=O)OC)c4[nH]c(cc5nc(cc1[nH]2)C(C)=C5CC)c(C)c4C(=O)NCc1ccncc1)[C@@H](CCC(=O)OC)[C@@H]3C | 65.5 | Dose-dependent effect | 71 | 28.1 | Non-toxic | –
CCC1=C(C)c2cc3[nH]c(cc4nc(c5c6[nH]c(cc1n2)c(C)c6C(=O)C5)[C@@H](CCC(=O)OC)[C@@H]4C)c(C)c3/C=C/c1ccc2ccccc2n1 | – | Dose-dependent effect | 631 | – | Non-toxic | Active
CCC1=C(C)c2cc3[nH]c(cc4nc(c(CC(=O)OC)c5[nH]c(cc1n2)c(C)c5C(=O)OC)[C@@H](CCC(=O)OC)[C@@H]4C)c(C)c3/C=C/c1ccc2ccccc2n1 | – | Dose-dependent effect | 170 | – | Non-toxic | Active
CCC1=C(C)c2cc3[nH]c(cc4nc(c(CC(=O)OC)c5[nH]c(cc1n2)c(C)c5C(=O)OC)[C@@H](CCC(=O)OC)[C@@H]4C)c(C)c3/C=C/c1ccncc1 | – | Dose-dependent effect | 141 | – | Non-toxic | Active
